# Results reported in the EternaBench riboswitch data.
# System: MS2 coat protein
# Experiment: apparent Kd, MS2 coat protein; higher = weaker binding; RNA-MaP array; FMN 200 µM where present
# Outline: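 Two titrations, one without ligand and one with constant ligand, were run with SNAP-549-labelled MS2 coat protein from 0.7 or 1.5 nM, doubling to 3 µM. The targets were designs transcribed by stalled E. coli RNA polymerase on Illumina sequencing-chip clusters, in 100 mM Tris-HCl pH 7.5, 80 mM KCl, 4 mM MgCl2, BSA, DTT, yeast tRNA and Tween-20. The apparent Kd is the median of filtered per-cluster binding-curve fits, with green signal normalised to red-channel RNA signal and control-cluster median Fmax.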
# [1] = designed as: OFF switch for flavin mononucleotide, no ligand
# [2] = ligand present: flavin mononucleotide, designed as: OFF switch for flavin mononucleotide
# [3] = designed as: ON switch for flavin mononucleotide, no ligand
# [4] = ligand present: flavin mononucleotide, designed as: ON switch for flavin mononucleotide
Sequence,apparent Kd [1] [nM],apparent Kd [2] [nM],apparent Kd [3] [nM],apparent Kd [4] [nM]
AUUCAGCGGAACUUGACAUCCCUACAUGAGGAUCACCCAUGUCAGGAUAUAUGCUCUCGAGCUGCAUAGAAGGGACAUAGUGGG,48.2,67,–,–
GAGCGAAAGCUCAAUGUCGAUAGCAGAAGGACAUCCUUAAACAUGAAAACAUGAGGAUCACCCAUGUAGGAUAUGCUAUCGACU,7.31,9.1,–,–
GGUGCUAUGUAGAAGGCAGAUCUGAUUCAGAUCUGAGGAUAUACAUGAGGAUCACCCAUGUUAUGCACCAGCACGAGAGUGCAC,7.57,13.3,–,–
ACAGGUGCAGGAUAUACAAUCGUGCUUCGGCACGUAAGAUCACAUGAGGAUCACCCAUGUAGAAGGGCACCUGU,44.9,447,–,–
AUAAGCUCGUCAGGAUAUACGUCACUGUUUCGGCAGUGAGGUAUGAUCACAUGAGGAUCACCCAUGUAGAAGGGACGAGCUUAU,5.24,8.29,–,–
GGAAACUACGAGAAGGACAUGUGGUCCUUCAGUUACAUGAGGAUCACCCAUGUAGGAUAUCGUAGUUUCAGGAUCGUGAGAUCC,33,12.8,–,–
ACCUUGUCAGGAUAUCCUAUUUUUUGUUUUAUAUUUACUAUGGAGAAGGGACAUGAGGAUCACCCAUGUUGGUC,38.8,50.2,–,–
AGGUGUAGAGGAUAUUCAUUCUUCCACAUGAGGAUCACCCAUGUCCUGGUCACCAAGGACGGAGAAGGCUACACCA,70.2,38.1,–,–
AUAUGAAAGAUAGGAUAUACUGAGGUUGAAUGGGUAGAAGGAUCGAUAGGGAAGAAUACAUGAGGAUCACCCAUGUUGUGGAUU,–,–,81.7,51.9
AAAACAUGAGGAUCACCCAUGUAUAGAUCGGUUAAUAGAAGUGAGGAUAUGCUUAAAAUAAGGUAGCAGAAGGCACUGGGUACA,–,–,23.9,25.1
GCCUCAUAGUAGAAGGGACUAUUACAGUAAUUUUUUUAGAUUAAAUAACAUGAGGAUCACCCAUGUCAGGAUAUACUAAGAGGC,26.4,37.1,–,–
AUAAAUCAUGUAGGAUAUGCGUGGCGAAGCUAUGCAGAAGGACAUGAGGAUCACCCAUGUCGUUCCGUCUGCGUACAGACGGAA,33.8,306,–,–
UGACUCGGAGGAUAUACAUGAGGAUCACCCAUGUUUGCCGGCCGCCGAGUAACCUGGUGUAGAAGGUCGAGUGU,20.4,18.9,–,–
UAAUAAUUAUGAGGAUAUAUACAACAUGAGGAUCACCCAUGUACCCAUGUAGUAGAAGGCAUAUUUUUAGUUAAUAACACAACU,–,–,71.3,30
CCGAAUAAGCAGGAUAUCGAAUCGGAGACGAUUCGAGAAGGGUUAACAUGAGGAUCACCCAUGUUCCUUAACGG,19.1,20.8,–,–
UAUAUAUAGUAAGGAUAUGUAUUAAUGUUAUAAACAGAAGGUACUGACAUGAGGAUCACCCAUGUUUUAGUGUGGGCAUGUAGA,92.1,131,–,–
CAGUACUGAGGAUAUACAUGAGGAUCACCCAUGUGUCUAAAGUAGGAUACUACUAUUAGUAGAAGGCAGUACUG,12.1,14.9,–,–
GGGCCCGGAGGAUAUACAUGAGGAUCACCCAUGUAGGGCUCGGGUAUUUCUGGGUCUUGUAGAAGGCCGGGCCC,16,22.8,–,–
UGCUAGGAUGGGUCUAAUGGACCGCAGGAUAUGCUUGUACAUGAGGAUCACCCAUGUAACAUUGUGCAGAAGGGUGGAUCCACG,–,–,65.6,11.6

Sequence,apparent Kd [1] [nM],apparent Kd [2] [nM],apparent Kd [3] [nM],apparent Kd [4] [nM]
AAUCCACAUGAGGAUCACCCAUGUCAGGAUAUCGUGUCGCGGGUUUCGGUCCGUGAUGCGAGAAGGGACGGCUG,31.9,53.1,–,–
CGGCAAGUCACAGGAUAUGGUGAUGUACAUGAGGAUCACCCAUGUCCGUCUUCUCUCACAAGAUGCCAGAAGGGUGACUUCCAG,–,–,946,140
AGACGACAACAUGAGGAUCACCCAUGUUCUAGUUUAGAGUCGCAGGAUAUGACUUCGAAGCUUAGUCAGAAGGGUGAAUUCACA,–,–,37.8,51
UCCUGGCGAGGAUAUACAAUGUUUUUCGCGUUUUGUUUCGAACAUGAGGAUCACCCAUGUAGAAGGUGCUACUG,38.3,41,–,–
UUUCGGCUAGGAUAUCUGUGCUCGGACAUGAGGAUCACCCAUGUGCGUCAUCACGGAGCCGGAGAAGGAGCUCGUA,15.8,20,–,–
CACGUCUGAGGAUAUCGUUUUUUGUACAUGAGGAUCACCCAUGUCCAAUUUUGUAUAUUACGAGAAGGCAGUGGAA,12.9,19.7,–,–
AGCAUGUGAGGAUAUGCAGACUCCGGUAAAUCUGGAGUCCGGUAGAAGGCACAUGAGGAUCACCCAUGUGAGAU,43.4,119,–,–
GACACGUGAGGAUAUACAUGAGGAUCACCCAUGUAAGUACACGUGGCUGUUCCUGCAUGUAGAAGGCACGCAUU,22.8,17.2,–,–
GUCCCACAUGAGGAUCACCCAUGUGAGGAUAUGGAUUCGCUGGCCGUAGCCAGUGGAUCCAGAAGGCGCGUGAU,73.5,77.2,–,–
AUAAAACAUGAGGAUCACCCAUGUAAUAAGAACCGAGGAUAUGGAAAUAAUAAUAAUAAACCAGAAGGUGGUGAUC,–,–,146,326
AAAAUGUAAGGAUAUAGCCGGAACCCAGGGUUUGGACCCGGCUAGAAGGUACAUGAGGAUCACCCAUGUAAGAA,17.2,22.8,–,–
UCUCGCUGGCGAGGAUAUCCUGUGCGGUUCCGGCUCGUGUCUGUUACAUGAGGAUCACCCAUGUGGGAGAAGGUGCCUGUGGCU,32.7,32.6,–,–
CUGAAGUCAGGAUAUUGUUAAUUUAGUUGUUUGUAUUAGUUCGAGAAGGGACAUGAGGAUCACCCAUGUAAGUC,32,27.1,–,–
AGUCAGAGCAGAGGAUAUAUACAUGAGGAUCACCCAUGUGACUGACUACGCUAGAAAUAGCAUGUAUAGAAGGCUGCUCUGACA,344,911,–,–
AAGUAGGGAGGAUAUACAUGGAUAUACAUUCAUGUGGACCUACAUGAGGAUCACCCAUGUAGAAGGCCCUAAUA,37.1,43.5,–,–
GUCCGGAGGGAGAAGGGCUAGGAGGUCCAGCUUAUGUGUGUUGCAACAUGAGGAUCACCCAUGUAGCAGGAUAUCCCUUGUACA,52.1,219,–,–
GCACUGGAUGUAGGAUAUCAGGACGAUAAGUCCUGAGAAGGACAUGAGGAUCACCCAUGUGAAAAUUCCAGUGCAAAUAAUAUA,13,19.1,–,–
CAAGGGCAUGAGAAGGCAUAAUUUAUAUUACCACAUGUUUACAUGAGGAUCACCCAUGUUACCUAUGAGGAUAUCAUGCCUACA,12.7,10.2,–,–
UAUAUAUAGUAAGGAUAUGUAUUAGUUUUAUAAACAGAAGGUACUGACAUGAGGAUCACCCAUGUUUUAGUGUGGGCAUGUAGA,90,144,–,–

Sequence,apparent Kd [1] [nM],apparent Kd [2] [nM],apparent Kd [3] [nM],apparent Kd [4] [nM]
UAAAUAAGUGUGAGGAUAUGCUGGUCCUUGGAUCAGCAGAAGGCACAUGAGGAUCACCCAUGUAAUAUAUUUAU,85.2,316,–,–
AUCGUUGACUGGACGAGAAUAGGGCAGGAUAUACAUGAGGAUCACCCAUGUGAAGCACGAAAGAGGUAGAAGGGCCCACGUCAU,–,20.5,–,–
ACCUCACAUGAGGAUCACCCAUGUUAGGAUAUCUCGGCGCCCUGUAGGCAGUAGCGCCAGAGAAGGAACGUGCA,24.3,25.2,–,–
CCUAUGUGAGGAUAUCACUGGUCUUCUCACUGGAUGAUUAGUGAGAAGGCACAUGAGGAUCACCCAUGUCGGUG,656,451,–,–
GAAGUUAGAGGAUAUACAUGAGGAUCACCCAUGUGUGUUGUGAACGAUGUACGUUUAUGUAGAAGGCUAACUUC,23.6,106,–,–
GGAUAGGACAGAGGAUAUACGUGCUAGAGAUACUACCAAAAUUUCCUCACAUGAGGAUCACCCAUGUAGAAGGCUGUCCUAUCG,180,143,–,–
ACAUGAGGAUCACCCAUGUGAUGAUCUUCCAUGUCAUAUUUCAGAAGGCACGCAUCUUUAAUGAGUGAGGAUAUGGAAUAUGCG,674,410,–,–
GGGUAGUGAGGAUAUCGUUGUUAGGAGGAGUAGGUAGGAGGCGAGAAGGCACAUGAGGAUCACCCAUGUAUGAA,26.8,29,–,–
GGAAAGUGAGGAUAUGGUAAAGUAAGUAUGUAGUAAGUAAUCCAGAAGGCACAUGAGGAUCACCCAUGUAAAUG,28.1,35.7,–,–
AUACAUGAGGAUCACCCAUGUUACAUGGGCUAGUUUUAACGUAGAAGGAUGUUAUUAUUAUUAGCAUAGGAUAUACAAUUUGAA,274,248,–,–
UGUUGUAUUACAGGAUAUCUAGUAUUUUUAUGUAGAGAAGGGUAUUCACAUGAGGAUCACCCAUGUAUAUACGAGGAAGUUGUG,–,–,39.7,43.2
AAUUAUUAUUGAGGAUAUCGUAUUGAAACAAUACGAGAAGGCGGAAUAAACAUGAGGAUCACCCAUGUGAGCCUGAUGCUUAUG,25,36.1,–,–
UGUCGGAGCAGAGGAUAUACAUGAGGAUCACCCAUGUAAUAGGAUGAAGCCUGGAAACAGGCAAUGUAGAAGGCUGCUCCGACA,57.9,670,–,–
CCUCAUGGUCGAGGAUAUAUAACGUGGAACGUAAUAGAAGGCGACAUGAGGAUCACCCAUGUAGCGUCCACUGGAGUCGCGCGG,119,62.2,–,–
CGGAUGUGAGGAUAUACAUGAGGAUCACCCAUGUGAGCCAGCUAGAUGACUGGCUCGUGUAGAAGGCACGUCUG,13.5,29.3,–,–
AAUUAGGUCACAGGAUAUACAACAACCAAUGCUGUAGAAGGGUGUCACAUACUUAGCUGACAUGAGGAUCACCCAUGUAUCCAC,–,–,172,68.2
UUUCUUGGGCAAGGAUAUCCUGUGCGGUUCCGGCUCGUGUCUGUCACAUGAGGAUCACCCAUGUGGGAGAAGGUGCCUGCGGUU,6.26,6.64,–,–
AACGGAAUGUAGAAGGGUGACAUGAGGAUCACCCAUGUUCACAUGCGUAUUAAAGUAUGUGAACCACAGGAUAUACUGUCCGUG,–,–,56.8,130
